Compounds with a hit are over-represented: about 3.1% of the library has one in this group of screens.
GPR7 antag – human neuropeptides B/W receptor 1 antagonism; P48145; GPR7-expressing cells, fluorescence antagonist assay; inhibition, % at 4.4 µM; hit rate 1.1% among 290,000; in the data active = inhibition above about 16%, passing the limit was not always enough;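 also: cells stimulated with the agonist NPW; 0% = agonist with vehicle and 100% = vehicle without agonist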
Target sequence (P48145 whole entry, looked up): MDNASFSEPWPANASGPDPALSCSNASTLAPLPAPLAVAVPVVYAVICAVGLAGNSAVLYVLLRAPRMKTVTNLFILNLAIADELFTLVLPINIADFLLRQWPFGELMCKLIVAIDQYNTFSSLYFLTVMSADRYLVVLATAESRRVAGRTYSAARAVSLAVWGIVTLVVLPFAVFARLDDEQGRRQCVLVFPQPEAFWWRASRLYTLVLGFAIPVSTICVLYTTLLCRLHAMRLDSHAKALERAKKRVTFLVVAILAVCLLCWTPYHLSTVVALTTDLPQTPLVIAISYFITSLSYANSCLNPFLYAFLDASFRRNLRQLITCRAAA
GalR3 antag – antagonists of human GalR3. HEK293 GalR3-CNG cAMP membrane potential fluorescence; galR3 body fused to GalR1 C-terminus. inhibition, % at 3 µM. hit rate 0.44% among 360,000. AID 651719;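 active = inhibition above the screen-wide average plus 3 SD, cut at about 13% in these data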;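 also: forskolin and galanin both at EC90 stimulate the cells; cAMP rise reported by CNG channel membrane potential dye signal; 0% = forskolin plus galanin with DMSO and 100% = forskolin alone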
OX1R antag-1 – OX1R (human) antagonism; O43613; OX1R-expressing cells, FRET antagonist read-out; inhibition, % at 6.6 µM; hit rate 1.8% among 330,000; AID 485270; in the data active = inhibition mostly above about 38%, no sharp cut-off; inactive = mostly below about 40%;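 also: 0% = agonist challenge alone and 100% = reference antagonist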
CHO parental Ca – counter-screen: ATP calcium response change in parental CHO cells; parental CHO-K1, ATP-induced calcium, Fluo-8 fluorescence; hit rate 0.63% among 330,000; AID 463079; inhibition, % at 5.6 µM;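 active = inhibition above that plate's mean sample inhibition plus 3 SD, cut at about 26% in these data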;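 also: 0% = ATP-challenged DMSO wells and 100% = DMSO wells without ATP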
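Material: parental CHO cells / Compound: single nominal dose of 5.6 µM per compound / Signal: Fluo-8 fluorescence / Replicates: singlicate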
OX1R antag-2 – human HCRTR1 antagonism. O43613. CHO/OX1R cells, Fluo-8 calcium fluorescence, orexin A. inhibition, % at 5 µM. hit rate 0.43% among 330,000. AID 434989;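 active = inhibition above its plate's threshold, mean inhibition of all tested compounds on the plate plus 3 SD, cut at about 37% in these data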;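 also: 0% = orexin A challenge wells and 100% = SB-334867-A antagonist wells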
Active calls of the source: *; . = no result shown.

SMILES	GPR7 antag	GalR3 antag	OX1R antag-1	CHO parental Ca	OX1R antag-2
COc1ccccc1NC(=O)COC(=O)c1ccc2c(c1)nc(C)n2-c1ccccc1	-3	-2	19	-19	-12
O=C1N=NC2=C1c1c3ccccc3c(O)n1CC2	-17	-5	56*	8	-8
O=C(c1ccco1)N1CCN(S(=O)(=O)c2ccc([N+](=O)[O-])cc2)CC1	4	-8	63*	-9	-24
O=C(Nc1ccccc1)c1cccc(S(=O)(=O)Oc2ccc([N+](=O)[O-])cc2)c1	26*	0	24	1	-5
COc1ccccc1CNC(=O)c1ccc2nc3[nH]c4ccccc4c3nc2c1	-12	8	47*	-18	2
N#Cc1ccsc1NC(=O)c1ccc(Cl)c([N+](=O)[O-])c1	20*	-2	88*	46*	25
COc1ccc(C2/C=C\CN(S(=O)(=O)c3ccc(C)cc3)CC(=O)N2Cc2cccc(F)c2)cc1 (stereo not drawn)	.	-5	50*	-14	44
COc1ccc(-c2ccc(SCC(=O)c3cccs3)nn2)cc1	1	-1	50	-16	-17
CC(C)(C)c1cc(OC(=O)C2CCCC2)ccc1O	-2	-10	6	28	10
S=C(NCc1ccc(Cl)cc1)Nc1ccncc1	1	6	26	52*	15
O=C(O)c1cccc(NC(=O)c2cccc(S(=O)(=O)Nc3cccc([N+](=O)[O-])c3)c2)c1	15	-11	8	-2	-1
O=C(CCS(=O)(=O)c1cccc2nsnc12)N1CC(=O)N(CCc2ccccc2)C(=O)C1	-2	-6	53*	-24	-4
COC(=O)Nc1ccc(S(=O)(=O)N2CCC(Cc3ccccc3)CC2)cc1	-3	0	14	45*	20
CN(CC(=O)Nc1c(Cl)cccc1Cl)C(=O)c1ccccc1-c1nc2ccccc2s1	.	-5	38	-33	-45
Cc1ccc(S(=O)(=O)N2CCC(C(=O)OCC(=O)N(C)C3CCS(=O)(=O)C3)CC2)cc1C (stereo not drawn)	.	-4	4	4	-13
Cc1ccc(-c2cc(C(=O)N3N=C(C(F)F)CC3(O)C(F)F)c3ccccc3n2)cc1C (stereo not drawn)	-14	-8	26	45*	10
COC(=O)c1cc(C(=O)OCC(=O)NNC(=O)c2cccs2)cc([N+](=O)[O-])c1	.	-3	60*	-9	-17
Cc1cccc(C2N=C(N)Nc3nc4ccccc4n32)c1 (stereo not drawn)	-7	8	2	-4	-18
CCN(CC)S(=O)(=O)c1cc(C(=O)Nc2cc(S(=O)(=O)N3CCOCC3)ccc2N2CCN(C)CC2)ccc1C	.	-3	.	.	.
CC(C)C[C@H]1CNC(=O)C(=O)N1C[C@@H]1CCCN1C[C@H](Cc1ccccc1)N1C[C@H](CC(C)C)N(CC2CCCCC2)C(=O)C1=O	.	-5	.	.	.
CCOc1ccccc1NC(=O)C1CCCCN1S(=O)(=O)c1ccccc1 (stereo not drawn)	.	-2	53*	-25	33
O=C(Cn1c(=O)oc2cc(S(=O)(=O)N3CCCC3)ccc21)NC1CCCc2ccccc21 (stereo not drawn)	7	4	25	28*	22
COc1ccc(-c2ccc3c(c2)S(=O)(=O)c2cccc(C(=O)NCc4cc(C)oc4C(F)(F)F)c2C3=O)cc1OC	.	.	8	-12	26
O=C(O)CCNS(=O)(=O)c1cccc2nsnc12	.	-7	62	3	4
O=[N+]([O-])c1cc(-c2ccc(/C=N\n3cnnc3)o2)cc([N+](=O)[O-])c1	-11	-7	69*	-9	-14
SMILES	GPR7 antag	GalR3 antag	OX1R antag-1	CHO parental Ca	OX1R antag-2
CCc1nnc(NS(=O)(=O)c2ccc(Nc3ccc4nonc4c3[N+](=O)[O-])cc2)s1	-9	-3	49*	-8	-20
O=C(c1ccccn1)N(Cc1cc2ccccc2[nH]c1=O)C1CCCCC1	7	4	17	-25	-23
O=C(CN1C(=O)C(c2ccc(F)cc2)=NC12CCCC2)Nc1ccc(F)cc1	-6	.	12	27*	-16
Cc1ccccc1-c1cccc([C@@H]2C[C@H]3[C@H](CON3C)CN2C(=O)C(C)(C)C)c1	.	-6	.	.	.
c1ccc(COCc2ccccc2)cc1	.	1	.	.	.
O=C(CCCNS(=O)(=O)c1cccc2nsnc12)NCc1ccccc1	-9	4	28	-10	-23
COCCNC(=O)CCC(=O)NNc1nc2ccccc2c2nc(-c3ccccc3)nn12	-15	-4	72*	-3	6
Cc1cccc(C(=O)O/N=C2/CC3CCC2(C)C3(C)C)c1 (stereo not drawn)	-7	5	13	31*	-37
